Experimental data published in ChEMBL document CHEMBL5365533, “DNA major versus minor groove occupancy of monomeric and dimeric crystal violet derivatives. Toward structural correlations” (Bioorg Med Chem, 2023).
Activity calls are given as the source filed them. The calls are words filed in the database; no cut-off is given here.

How the values were obtained:
[1] = Displacement of Ethidium bromide from G5C5 (5'-AAAGGGGG-CCCCCTTT-3') DNA (unknown origin)/EtBr complex assessed as decrease in initial absorbance of DNA by crystal violet staining based analysis
DNA [2] = assay: Displacement of Ethidium bromide from A5T5 (5'-GGGAAAAATTTTTCCCCC-3') DNA (unknown origin)/EtBr complex assessed as decrease in initial absorbance of DNA by crystal violet staining based analysis; assay type: nucleic-acid assay
[3] = Binding affinity to DDD hairpin DNA (unknown origin) assessed as binding constant at 100 uM by ITC analysis
Summary of the method: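 Isothermal titration calorimetry of DDD hairpin (10 μM in cell) titrated with ligand (100 μM in syringe), 10 mM Tris-HCl pH 7.0, 30 °C; 25 injections of 10 μL. Heats of dilution subtracted; single-site binding model fitted; K averaged from triplicate experiments.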

DNA [4] = assay: Displacement of Ethidium bromide from (AT)5 (5'-GGGATATA-TATATCCC-3') DNA (unknown origin)/EtBr complex assessed as decrease in initial absorbance of DNA by crystal violet staining based analysis; assay type: nucleic-acid assay
Calf thymus DNA [5] = assay: Binding affinity to calf thymus DNA assessed as change in melting temperature by UV thermal denaturation assay; assay type: nucleic-acid assay; conditions: Bos taurus
Summary of the method: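 CT DNA in 10 mM Tris-HCl pH 7.0 at a DNA:ligand ratio of 30:1, in 1 cm quartz cuvettes. Absorbance read every 2 °C from 25 to 95 °C, heating at 1 °C/min. Tm taken from first-derivative plots.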

[6] = Displacement of Ethidium bromide from G6 (5'-GGGGGG-3') hairpin DNA (unknown origin)/EtBr complex assessed as decrease in initial absorbance of DNA by crystal violet staining based analysis
[7] = Displacement of Ethidium bromide from NFAT1 (5-GAAAAA-3') hairpin DNA (unknown origin)/EtBr complex assessed as decrease in initial absorbance of DNA by crystal violet staining based analysis
[8] = Displacement of Ethidium bromide from cMyc (5'-CACGTG-3') hairpin DNA (unknown origin)/EtBr complex assessed as decrease in initial absorbance of DNA by crystal violet staining based analysis
[9] = Displacement of Ethidium bromide from DDD (5-CGAATT-3') hairpin DNA (unknown origin)/EtBr complex assessed as decrease in initial absorbance of DNA by crystal violet staining based analysis
AT rich DNA [10] = assay: Displacement of Ethidium bromide from AT3 (5'-ATATAT-3') hairpin DNA (unknown origin)/EtBr complex assessed as decrease in initial absorbance of DNA by crystal violet staining based analysis; assay type: nucleic-acid assay
[11] = Displacement of Ethidium bromide from STAT6 (5'-TCCTAG-3') hairpin DNA (unknown origin)/EtBr complex assessed as decrease in initial absorbance of DNA by crystal violet staining based analysis
[12] = Displacement of Ethidium bromide from cMyc (5'-CACGTG-3') hairpin DNA (unknown origin)/EtBr complex assessed as binding constant by crystal violet staining based analysis
Calf thymus DNA [13] = assay: Binding affinity to calf thymus DNA in Tris-HCl buffer at pH 7.0 assessed as minimal change in viscosity incubated for 30 mins by Ostwald viscometer analysis; assay type: nucleic-acid assay; conditions: Bos taurus
Summary of the method: (§1)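 Ostwald viscometer at 23.0 ± 1 °C. CT DNA held at 300 μM/bp in 10 mM Tris-HCl pH 7.0 with ligand or ethidium at 0–26 μM, incubated 30 min before timing flow. (η/η0)^1/3 plotted against [ligand]/[DNA]; three replicates, SD shown.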

[14] = Displacement of Ethidium bromide from NFAT1 (5-GAAAAA-3') hairpin DNA (unknown origin)/EtBr complex assessed as binding constant by crystal violet staining based analysis
AT rich DNA [15] = assay: Displacement of Ethidium bromide from AT3 (5'-ATATAT-3') hairpin DNA (unknown origin)/EtBr complex assessed as binding constant by crystal violet staining based analysis; assay type: nucleic-acid assay
[16] = Displacement of Ethidium bromide from STAT6 (5'-TCCTAG-3') hairpin DNA (unknown origin)/EtBr complex assessed as binding constant by crystal violet staining based analysis
Calf thymus DNA [17] = assay: Binding affinity to calf thymus DNA assessed as bathochromic shift by UV spectroscopic analysis; assay type: nucleic-acid assay; conditions: Bos taurus
Summary of the method: (§2)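 UV titration in 10 mM Tris-HCl pH 7.0 with ligand fixed at 5.0 μM and CT DNA:ligand ratios of 0:1, 1:1, 2:1, 5:1, 10:1 and 30:1.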

Calf thymus DNA [18] = assay: Binding affinity to calf thymus DNA in Tris-HCl buffer at pH 7.0 assessed as rigidification of DNA from intercalation of drug incubated for 30 mins by Ostwald viscometer analysis; assay type: nucleic-acid assay; conditions: Bos taurus; summary of the method: as §1
DNA [19] = assay: Binding affinity to pUC-19 plasmid DNA (unknown origin) assessed as DNA cleavage incubated for 30 mins in presence of BamHI restriction enzyme by ethidium bromide staining based agarose gel electrophoresis analysis; assay type: nucleic-acid assay
Summary of the method: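 pUC-19 linearized with AlwNI (37 °C, 30 min), enzyme heat-killed at 80 °C for 20 min, then incubated with varying ligand concentrations. BamHI digestion for 30 min at 37 °C. Run on 1% agarose containing ethidium bromide, 120 V for 40 min; visualized by UV transillumination.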

[20] = Binding affinity to DDD (5-CGAATT-3') hairpin DNA (unknown origin) assessed as binding constant by isothermal titration calorimetry
Calf thymus DNA [21] = assay: Binding affinity to calf thymus DNA assessed as hypochromic shift by UV spectroscopic analysis; assay type: nucleic-acid assay; conditions: Bos taurus; summary of the method: as §2
Calf thymus DNA [22] = assay: Binding affinity to calf thymus DNA in Tris-HCl buffer at pH 7.0 assessed as lengthening of DNA from intercalation of drug incubated for 30 mins by Ostwald viscometer analysis; assay type: nucleic-acid assay; conditions: Bos taurus; summary of the method: as §1
Calf thymus DNA [23] = assay: Ratio of Kapp for displacement of ethidium bromide from calf thymus DNA/EtBr complex to Kapp for displacement of ethidium bromide from calf thymus DNA/EtBr in presence of methyl green; assay type: nucleic-acid assay; conditions: Bos taurus
Summary of the method: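 Fluorescence titration of CT DNA (1.0 μM/bp) plus ethidium (0.5 μM), with or without netropsin or methyl green (0.5 μM each), against increasing ligand in 10 mM Tris-HCl pH 7.0. Excitation 520 nm, emission 590 nm, read after 3 min equilibration. C50 is the concentration giving 50% fluorescence loss; Kapp = 9.5×10^6 M⁻¹ × C_ethidium/C50.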

Calf thymus DNA [24] = assay: Binding affinity to calf thymus DNA in Tris-HCl buffer at pH 7.0 assessed as decrease in viscosity incubated for 30 mins by Ostwald viscometer analysis; assay type: nucleic-acid assay; conditions: Bos taurus; summary of the method: as §1
[25] = Binding affinity to DDD hairpin DNA (unknown origin) in Tris-HCl buffer at pH 5.0 assessed as negative induced CD bands formation at 310nm at 1 mM incubated for 5 mins by CD spectra analysis
Summary of the method: (§3)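 Ligand (1 mM stock) added in small aliquots to DDD hairpin (8.8 μM) in 10 mM Tris-HCl pH 5.0; mixed by inversion and incubated 5 min at 20 °C. CD recorded 215–350 nm in 0.5 nm steps as the average of three scans.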

Calf thymus DNA [26] = assay: Binding affinity to calf thymus DNA in Tris-HCl buffer at pH 7.0 assessed as differential groove occupancy at 100 uM by ITC analysis; assay type: nucleic-acid assay; conditions: Bos taurus
Summary of the method: (§4)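 ITC of CT DNA (100 μM/bp in cell) titrated with ligand (100 μM in syringe), 10 mM Tris-HCl pH 7.0; 25 injections of 10 μL at 30 °C, or for one ligand 50 injections of 5 μL at 27 °C. Buffer-into-DNA heats subtracted; single-site model gives K, N, ΔH and ΔS.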

[27] = Binding affinity to DDD hairpin DNA (unknown origin) in Tris-HCl buffer at pH 5.0 assessed as reduction in base stacking band formation at 280nm at 1 mM incubated for 5 mins by CD spectra analysis; summary of the method: as §3
Calf thymus DNA [28] = assay: Binding affinity to calf thymus DNA in Tris-HCl buffer at pH 7.0 assessed as change in enthalpy at 100 uM by isothermal titration […] analysis; assay type: nucleic-acid assay; conditions: Bos taurus; summary of the method: as §4
Calf thymus DNA [29] = assay: Binding affinity to calf thymus DNA in Tris-HCl buffer at pH 7.0 assessed as change in entropy at 100 uM by isothermal titration […] analysis; assay type: nucleic-acid assay; conditions: Bos taurus; summary of the method: as §4
[30] = Binding affinity to DDD hairpin DNA (unknown origin) in Tris-HCl buffer at pH 5.0 assessed as negligible changes in helicity band formation at 245nm at 1 mM incubated for 5 mins by CD spectra analysis; summary of the method: as §3

Structure (SMILES)	C50 [1]	C50 (DNA [2])	K [3]	C50 (DNA [4])	ΔTm (Calf thymus DNA [5])	C50 [6]	C50 [7]	C50 [8]	C50 [9]	C50 (AT rich DNA [10])	C50 [11]	other results
CN(C)c1ccc(C(=C2C=CC(=[N+](C)C)C=C2)c2ccc(N(C)C)c(-c3ccccc3)c2)cc1-c1ccccc1	2.09 µM	1.83 µM	0.3 10^5/M	1.81 µM	1.6 °C	–	–	–	–	–	–	–
CN(C)c1ccc(C(=C2C=CC(=[N+](C)C)C=C2)c2ccc(C#Cc3cc4c(cc3C#Cc3ccc(C(=C5C=CC(=[N+](C)C)C=C5)c5ccc(N(C)C)cc5)cc3)OCO4)cc2)cc1	–	–	0.5 10^5/M	–	2.6 °C	1.32 µM	2.22 µM	1.95 µM	1.27 µM	1.52 µM	1.91 µM	–
CN(C)c1ccc(C(=C2C=CC(=[N+](C)C)C=C2)c2ccccc2-c2ccccc2-c2ccccc2C(=C2C=CC(=[N+](C)C)C=C2)c2ccc(N(C)C)cc2)cc1	–	–	21.1 10^5/M	–	3.6 °C	0.51 µM	0.69 µM	0.57 µM	0.54 µM	1.11 µM	0.56 µM	K [12]: 114000 M⁻¹; Activity (Calf thymus DNA [13]): Dose-Dependent Effect; K [14]: 1.14 10^5/M; K (AT rich DNA [15]): 0.32 10^5/M; K [16]: 1.8 10^5/M; Activity (Calf thymus DNA [17]): Active; Activity (Calf thymus DNA [18]): Active; IC50 (DNA [19]): 67 µM; K [20]: 21.1 10^5/M; Activity (Calf thymus DNA [21]): Active; Activity (Calf thymus DNA [22]): Active
CN(C)c1ccc(C(=C2C=CC(=[N+](C)C)C=C2)c2ccc(N(C)C)c(-c3ccccc3)c2)cc1	2.99 µM	2.61 µM	96.4 10^5/M	2.75 µM	6.2 °C	–	–	–	–	–	–	Ratio (Calf thymus DNA [23]): 2.3
CN(C)c1ccc(C(=C2C=CC(=[N+](C)C)C=C2)c2ccc(/C=C/c3cc4c(cc3/C=C/c3ccc(C(=C5C=CC(=[N+](C)C)C=C5)c5ccc(N(C)C)cc5)cc3)OCO4)cc2)cc1	–	–	7.5 10^5/M	–	3.3 °C	1.1 µM	1.27 µM	1.8 µM	0.78 µM	1.21 µM	1.12 µM	Ratio (Calf thymus DNA [23]): > 8; K [12]: 32000 M⁻¹; Activity (Calf thymus DNA [24]): Dose-Dependent Effect; Activity [25]: Active; Activity (Calf thymus DNA [26]): Active; Activity [27]: Active; K [14]: 49.8 10^5/M; deltaH (Calf thymus DNA [28]): 85.8 kcal/mol; K (AT rich DNA [15]): 5.79 10^5/M; deltaS (Calf thymus DNA [29]): 0.316 kcal/mol; K [16]: 2.22 10^5/M; Activity (Calf thymus DNA [17]): Active; Activity [30]: Active; IC50 (DNA [19]): 5.4 µM; K [20]: 7.54 10^5/M; Activity (Calf thymus DNA [21]): Active
CC1=CC(=[N+](C)C)C=CC1=C(c1ccc(N(C)C)cc1C)c1ccc(N(C)C)cc1C	7.21 µM	2.4 µM	1.2 10^5/M	2.3 µM	2.6 °C	–	–	–	–	–	–	–
CN(C)c1ccc(C(=C2C=CC(=[N+](C)C)C=C2)c2ccc(-c3cc4c(cc3-c3ccc(C(=C5C=CC(=[N+](C)C)C=C5)c5ccc(N(C)C)cc5)cc3)OCO4)cc2)cc1	–	–	2.4 10^5/M	–	2.6 °C	1.25 µM	1.23 µM	1.42 µM	1.47 µM	1.36 µM	1.32 µM	–
CN(C)c1ccc(C(=C2C=CC(=[N+](C)C)C(c3ccccc3)=C2)c2ccc(N(C)C)c(-c3ccccc3)c2)cc1-c1ccccc1	3.36 µM	3.13 µM	48.7 10^5/M	2.71 µM	2.2 °C	–	–	–	–	–	–	–
CN(C)c1ccc(C(=C2C=CC(=[N+](C)C)C=C2)c2ccc3cc(N(C)C)ccc3c2)cc1	0.88 µM	0.52 µM	3.1 10^5/M	0.32 µM	4.6 °C	–	–	–	–	–	–	–
